Measured values from ChEMBL document CHEMBL3616442, “Unconventional Knoevenagel-type indoles: Synthesis and cell-based studies for the identification of pro-apoptotic agents” (Eur J Med Chem, 2015).

Tests used:
Assay type in all cases: functional
[1] = Growth inhibition of human MOLT4 cells after 48 hrs by sulforhodamine B assay; details: MOLT-4, 48 h
How it was run: (§1)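 NCI 60-cell-line screen. Compounds tested at five 10-fold dilutions from 10^-4 to 10^-8 M. Cells exposed for the last 48 h of a 72 h incubation, growth estimated by sulforhodamine B protein assay. GI50 is the concentration giving 50% growth inhibition. Values beyond the tested range are expressed as greater or lesser than the extreme concentration.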

[2] = Growth inhibition of human SF539 cells after 48 hrs by sulforhodamine B assay; details: SF-539, 48 h
A549 = assay: Growth inhibition of human A549 cells after 48 hrs by sulforhodamine B assay; details: A549, 48 h; how it was run: as §1
A498 = assay: Growth inhibition of human A498 cells after 48 hrs by sulforhodamine B assay; details: A498, 48 h; how it was run: as §1
SF-268 = assay: Growth inhibition of human SF268 cells after 48 hrs by sulforhodamine B assay; details: SF-268, 48 h
K562 = assay: Growth inhibition of human K562 cells after 48 hrs by sulforhodamine B assay; details: K562, 48 h; how it was run: as §1
CAKI-1 = assay: Growth inhibition of human CAKI-1 cells after 48 hrs by sulforhodamine B assay; details: CAKI-1, 48 h; how it was run: as §1
Malme-3M = assay: Growth inhibition of human MALME-3M cells after 48 hrs by sulforhodamine B assay; how it was run: as §1
[3] = Growth inhibition of human Hs 578T cells after 48 hrs by sulforhodamine B assay; how it was run: as §1
[4] = Growth inhibition of human SF295 cells after 48 hrs by sulforhodamine B assay; details: SF-295, 48 h
UO-31 = assay: Growth inhibition of human UO31 cells after 48 hrs by sulforhodamine B assay; details: UO-31, 48 h
OVCAR-3 = assay: Growth inhibition of human OVCAR3 cells after 48 hrs by sulforhodamine B assay; details: OVCAR-3, 48 h; how it was run: as §1
OVCAR-5 = assay: Growth inhibition of human OVCAR5 cells after 48 hrs by sulforhodamine B assay; details: OVCAR-5, 48 h
T47D = assay: Growth inhibition of human T47D cells after 48 hrs by sulforhodamine B assay
[5] = Growth inhibition of human COLO205 cells after 48 hrs by sulforhodamine B assay; details: COLO 205, 48 h; how it was run: as §1
[6] = Growth inhibition of human BT549 cells after 48 hrs by sulforhodamine B assay; details: BT-549, 48 h; how it was run: as §1
MDA-MB-468 = assay: Growth inhibition of human MDA-MB-468 cells after 48 hrs by sulforhodamine B assay; details: MDA-MB-468, 48 h; how it was run: as §1
HOP-62 = assay: Growth inhibition of human HOP62 cells after 48 hrs by sulforhodamine B assay; details: HOP-62, 48 h; how it was run: as §1
UACC-62 = assay: Growth inhibition of human UACC62 cells after 48 hrs by sulforhodamine B assay; details: UACC-62, 48 h
PC-3 = assay: Growth inhibition of human PC3 cells after 48 hrs by sulforhodamine B assay; details: PC-3, 48 h
IGROV-1 = assay: Growth inhibition of human IGROV1 cells after 48 hrs by sulforhodamine B assay; details: IGROV-1, 48 h; how it was run: as §1
NCI-H522 = assay: Growth inhibition of human NCI-H522 cells after 48 hrs by sulforhodamine B assay; details: NCI-H522, 48 h; how it was run: as §1
[7] = Growth inhibition of human HCC2998 cells after 48 hrs by sulforhodamine B assay; details: HCC 2998, 48 h; how it was run: as §1
786-0 = assay: Growth inhibition of human 786-0 cells after 48 hrs by sulforhodamine B assay; details: 786-0, 48 h; how it was run: as §1
TK-10 = assay: Growth inhibition of human TK10 cells after 48 hrs by sulforhodamine B assay; details: TK-10, 48 h
NCI-H226 = assay: Growth inhibition of human NCI-H226 cells after 48 hrs by sulforhodamine B assay; details: NCI-H226, 48 h; how it was run: as §1
MCF7 = assay: Growth inhibition of human MCF7 cells after 48 hrs by sulforhodamine B assay; details: MCF7, 48 h; how it was run: as §1
DU-145 = assay: Growth inhibition of human DU145 cells after 48 hrs by sulforhodamine B assay; details: DU-145, 48 h; how it was run: as §1
SNB-19 = assay: Growth inhibition of human SNB19 cells after 48 hrs by sulforhodamine B assay; details: SNB-19, 48 h
SK-MEL-2 = assay: Growth inhibition of human SK-MEL-2 cells after 48 hrs by sulforhodamine B assay; details: SK-MEL-2, 48 h
UACC-257 = assay: Growth inhibition of human UACC257 cells after 48 hrs by sulforhodamine B assay; details: UACC-257, 48 h
SR = assay: Growth inhibition of human SR cells after 48 hrs by sulforhodamine B assay
NCI-H322M = assay: Growth inhibition of human NCI-H322M cells after 48 hrs by sulforhodamine B assay; how it was run: as §1
[8] = Growth inhibition of human LOXIMVI cells after 48 hrs by sulforhodamine B assay; details: LOX IMVI; how it was run: as §1
[9] = Growth inhibition of human RXF393 cells after 48 hrs by sulforhodamine B assay; details: RXF 393, 48 h
[10] = Growth inhibition of human EKVX cells after 48 hrs by sulforhodamine B assay; how it was run: as §1
SK-MEL-28 = assay: Growth inhibition of human SK-MEL-28 cells after 48 hrs by sulforhodamine B assay; details: SK-MEL-28, 48 h
SNB-75 = assay: Growth inhibition of human SNB75 cells after 48 hrs by sulforhodamine B assay; details: SNB-75, 48 h
HT-29 = assay: Growth inhibition of human HT-29 cells after 48 hrs by sulforhodamine B assay; details: HT-29, 48 h; how it was run: as §1
[11] = Growth inhibition of human NCI-ADR-RES cells after 48 hrs by sulforhodamine B assay; how it was run: as §1
SK-MEL-5 = assay: Growth inhibition of human SK-MEL-5 cells after 48 hrs by sulforhodamine B assay; details: SK-MEL-5, 48 h
[12] = Growth inhibition of human HOP92 cells after 48 hrs by sulforhodamine B assay; details: HOP-92, 48 h; how it was run: as §1
[13] = Growth inhibition of human RPMI8226 cells after 48 hrs by sulforhodamine B assay; details: RPMI-8226, 48 h
NCI-H460 = assay: Growth inhibition of human NCI-H460 cells after 48 hrs by sulforhodamine B assay; details: NCI-H460, 48 h; how it was run: as §1
OVCAR-8 = assay: Growth inhibition of human OVCAR8 cells after 48 hrs by sulforhodamine B assay; details: OVCAR-8, 48 h
M14 = assay: Growth inhibition of human M14 cells after 48 hrs by sulforhodamine B assay; details: M14, 48 h; how it was run: as §1

For `N#C/C(=C\c1c(-c2ccccc2)[nH]c2ccccc12)S(=O)(=O)c1ccccc1`, the GI50 [1] was 2.2 µM, the GI50 [2] was 2.5 µM and the GI50 (A549) was 3.7 µM. For the same compound, the GI50 (A498) was 11 µM, the GI50 (SF-268) was 4.5 µM and the GI50 (K562) was 0.348 µM. The GI50 (CAKI-1) was 5.5 µM, the GI50 (Malme-3M) was 8.4 µM and the GI50 [3] was 23.6 µM. The GI50 [4] was 2.4 µM, the GI50 (UO-31) was 6.7 µM and the GI50 (OVCAR-3) was 1.4 µM. It also gave a GI50 (OVCAR-5) of 13.9 µM, a GI50 (T47D) of 3.8 µM and a GI50 [5] of 1.4 µM. The GI50 [6] was 11.6 µM, the GI50 (MDA-MB-468) was 1.9 µM and the GI50 (HOP-62) was 9.3 µM. It also gave a GI50 (UACC-62) of 2.6 µM, a GI50 (PC-3) of 3.4 µM and a GI50 (IGROV-1) of 3.3 µM. For the same compound, the GI50 (NCI-H522) was 4.6 µM, the GI50 [7] was 10.9 µM and the GI50 (786-0) was 9.2 µM. It also gave a GI50 (TK-10) of 5.6 µM, a GI50 (NCI-H226) of 4.1 µM and a GI50 (MCF7) of 2.2 µM. The GI50 (DU-145) was 2.9 µM, the GI50 (SNB-19) was 8.3 µM and the GI50 (SK-MEL-2) was 12.7 µM. It also gave a GI50 (UACC-257) of 18.2 µM, a GI50 (SR) of 17.3 µM and a GI50 (NCI-H322M) of 9.2 µM. For the same compound, the GI50 [8] was 4.6 µM, the GI50 [9] was 3.6 µM and the GI50 [10] was 6.2 µM. It also gave a GI50 (SK-MEL-28) of 8.3 µM, a GI50 (SNB-75) of 1.7 µM and a GI50 (HT-29) of 0.595 µM. It also gave a GI50 [11] of 1.1 µM, a GI50 (SK-MEL-5) of 1.82 µM and a GI50 [12] of 10.3 µM. For the same compound, the GI50 [13] was 0.714 µM, the GI50 (NCI-H460) was 2.7 µM and the GI50 (OVCAR-8) was 6 µM. It also gave a GI50 (M14) of 3.8 µM.
